Reference: ChEMBL document CHEMBL4513216, “Probing the Open Global Health Chemical Diversity Library for Multistage-Active Starting Points for Next-Generation Antimalarials” (ACS Infect Dis, 2020)

Test: Toxicity liver stage against HepG2, at 10uM
Format: cell-based
Design: test concentration 10 uM, cell line HepG2-A16-CD81EGFP
Details: human, HepG2-A16-CD81EGFP cells; read-out: INHIBITION
How it was run: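 Uninfected HepG2-A16-CD81EGFP cells, 3 × 10^3 per well, 1536-well, plated on prespotted compound at 10 μM final, parasite-free screening media added to match infected plates; puromycin 10 μM positive, DMSO 0.5% negative; run in parallel with 48 h PbLuc assay at 37 °C, 5% CO2; viability by CellTiter-Glo luminescence, normalized to controls.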

| Structure (SMILES) | cytotoxicity at 10 µM [%] |
| --- | --- |
| CNC(=O)CN(C)C(=O)c1cc(Cl)c(I)cc1OC | 13.8 |
| Cc1ccc(N(C)C2CCCN(C(=O)Nc3ccc(F)cc3F)C2)cc1 (stereo not given) | -8.19 |
| O=S(=O)(Cc1ccccc1F)NC(CO)c1ccco1 (stereo not given) | 6.6 |
| CN(C)C(=O)c1ccc(CNc2c(Cl)cccc2C#N)cc1 | -50.6 |
| Cc1ccc(=O)n(CC(=O)N2CCCC(c3nc(C)c(C)s3)C2)n1 (stereo not given) | -3.06 |
| CCc1ccc(C(=O)N2CCCC(n3cncn3)C2)o1 (stereo not given) | -9.78 |
| Cc1ccc2c(c1)C1(CCN(C(N)=O)CC1)CN2CC1CC1 | -109 |
| CNC(=O)CC1CC2(CCNCC2)c2cc(F)ccc21 (stereo not given) | -107 |
| CS(=O)(=O)N[C@@H]1CCN(Cc2cccnc2)[C@H]1Cc1cccnc1 | -70.2 |
| CCN1Cc2c(C(=O)NC)ncn2-c2ccccc2S1(=O)=O | -73 |
| O=S(=O)(c1ccccc1)N1CC[C@]2(C[C@@H](OCC3CC3)CO2)C1 | -81.3 |
| Cc1nc2ccccn2c1CN1C[C@@H](CN(C)C)[C@@H](CO)C1 | 0.743 |
| Nc1ccnc(N2CCCC(CO)(Cc3cccc(Cl)c3)C2)n1 (stereo not given) | 0.528 |
| CN1CCNC(=O)C1CC(=O)NCCc1cnn(-c2ccccc2)c1 (stereo not given) | 2.53 |
| CCNC(=O)CN1CCCC(c2ccc(C(=O)O)cc2)C1 (stereo not given) | 8.57 |
| CC(C)[C@H]1CN(Cc2nccn2C)C[C@@H]1NC(=O)COCC(N)=O | -0.0298 |
| CCOCc1nc(-c2ccc(F)cc2Cl)n(C)n1 | -10.2 |
| CNc1cc(C)nc(N2C[C@H](NC(=O)C3CCOCC3)[C@@H](C3CC3)C2)n1 | 4.41 |
| O=C(Cc1ccsc1)N1CCC(c2ccncc2)CC1 | 8.89 |
| Cc1noc(C)c1CN(C)C(=O)c1cnc(C2CC2)nc1O | -4.65 |
| C[C@@H]1CN(C2CCN(Cc3nn(C)c4cccc(Cl)c34)CC2)C[C@H](C)O1 | -6.48 |
| CCCn1cnnc1CNC(=O)CC1C(=O)NCCN1C(C)C (stereo not given) | 0.445 |
| CCc1nc(Cn2ccnc2-c2nccn2C)no1 | -42 |
| Cc1cc(-c2cc(S(=O)(=O)N3C[C@H](C4CC4)[C@@H](N)C3)c(C)s2)on1 | 3.37 |
| CCOCc1nc2c(c(N(C)Cc3snnc3C)n1)CCNCC2 | 10.7 |
| Cc1csc2ncn(C(C)Cc3cccnc3)c(=O)c12 (stereo not given) | 6.9 |
| Cc1cc(CN(C)C(=O)C(c2ccccc2C)N(C)C)on1 (stereo not given) | 3.65 |
| CCN(Cc1noc(CC(C)C)n1)Cc1cccc(F)c1O | -44 |

| Structure (SMILES) | cytotoxicity at 10 µM [%] |
| --- | --- |
| O=C(c1cccnc1N1CCOC(c2ccc(F)cc2)C1)N1CCCC1 (stereo not given) | 8.04 |
| CNC(=O)C(C)(C)NC(=O)c1cc(COc2cccc(C(C)=O)c2)[nH]n1 | 3.69 |
| CCc1ccc2nc(-c3cnn(C)c3)cc(C(=O)N3CCOCC3)c2c1 | -2.96 |
| COc1ccc(N2CCC(N(C)C(C)C(=O)N(C)C)CC2)cc1 (stereo not given) | 11 |
| Cn1cccc1-c1cc(C(=O)N2CC(c3cccnc3)C2)[nH]n1 | -13.7 |
| Cc1noc(C)c1S(=O)(=O)NC(=O)COc1ccc2c(c1)CCC2 | -3.07 |
| CCc1nc(C2CCCN(C(=O)c3c(C)noc3C)C2)no1 (stereo not given) | -12.8 |
| CCc1nnc2n1CCN(CC(=O)Nc1cc(C(C)(C)C)nn1C)C2 | -5.77 |
| OC(COCc1ccc(Cl)cc1)CN1CCC(c2ccn[nH]2)CC1 (stereo not given) | -7.21 |
| CC(NC(=O)c1cccs1)C(=O)NCc1ccccc1CN1CCCC1 (stereo not given) | -14.2 |
| CCc1ncc(CN(CCc2ccccc2)Cc2cccs2)cn1 | 2.44 |
| C=C(C)CN1CCN(Cc2cnc(-c3ccc(OC)cc3)nc2)CC1 | -3.41 |
| CNC(=O)c1cccc(C2CNCCN2C(=O)c2cccc(F)c2)c1 (stereo not given) | -7.9 |
| O=C(c1ccco1)N1CCOC2(COCCN(c3ncccn3)C2)C1 (stereo not given) | -102 |
| Cc1nnc([C@@H]2C[C@H]3CN(C4CCC4)C[C@H]3O2)[nH]1 | 8.89 |
| O=C(c1cscn1)N1CCC2(CN(Cc3ccsc3)C2)C1 | 4.06 |
| Cn1cccc1C(=O)N1CCC2(CCCN2Cc2ccccc2)CC1 | 0.929 |
| COc1ncccc1CN1CCC2(CCCN2S(C)(=O)=O)CC1 | 8.86 |
| O=C1[C@H]2CN(Cc3ccoc3)C[C@H]2CN1Cc1ccncc1 | -14.1 |
| Cc1noc(C)c1CN1CCn2cc(CNC(=O)C3CCC3)nc2C1 | 5.28 |
| CN(C)C(=O)CC1CC2(CCN(Cc3cccs3)CC2)c2ccccc21 (stereo not given) | -3.87 |
| c1cnc(N2CCO[C@H]3CN(CC4CCOC4)C[C@H]32)cn1 (stereo not given in full) | -104 |
| c1nc(CNC2CCOCC2)c2n1CCCN(CC1CC1)C2 | -69.1 |
| O=C(c1ccsc1)N1CCO[C@@H]2CN(Cc3ccco3)CC[C@@H]2C1 | -98.6 |
| CCS(=O)(=O)N1C[C@@H](OCc2cccnc2)[C@H]2OCCC[C@H]21 | 3.6 |
| CC(C)CC(=O)NCCn1nc(C2CCNC2)c2cccnc21 (stereo not given) | -25 |
| COCC1CN(Cc2ccccn2)Cc2cn(C)nc21 (stereo not given) | -78.6 |
